Results published in publication PMC6972567 (Journal of Clinical Pharmacology, 2019).

Key:
[1] = Plasma pharmacokinetics of the CYP probe substrates and metabolites; format: in vivo, human; conditions: for t1/2 / half-life: harmonic mean ± pseudo-SD; for AUC(0-inf): AUCinf; for AUC(0-t): AUCt
CYP2C19 = format: in vivo, human; conditions: probe with upadacitinib 30 mg once daily relative to probe alone, all subjects
CYP1A2 = target: T1, CYP1A2 (Homo sapiens, UniProt P05177); format: in vivo; conditions: probe with upadacitinib 30 mg once daily relative to probe alone, all subjects
T1 sequence (P05177 1-516): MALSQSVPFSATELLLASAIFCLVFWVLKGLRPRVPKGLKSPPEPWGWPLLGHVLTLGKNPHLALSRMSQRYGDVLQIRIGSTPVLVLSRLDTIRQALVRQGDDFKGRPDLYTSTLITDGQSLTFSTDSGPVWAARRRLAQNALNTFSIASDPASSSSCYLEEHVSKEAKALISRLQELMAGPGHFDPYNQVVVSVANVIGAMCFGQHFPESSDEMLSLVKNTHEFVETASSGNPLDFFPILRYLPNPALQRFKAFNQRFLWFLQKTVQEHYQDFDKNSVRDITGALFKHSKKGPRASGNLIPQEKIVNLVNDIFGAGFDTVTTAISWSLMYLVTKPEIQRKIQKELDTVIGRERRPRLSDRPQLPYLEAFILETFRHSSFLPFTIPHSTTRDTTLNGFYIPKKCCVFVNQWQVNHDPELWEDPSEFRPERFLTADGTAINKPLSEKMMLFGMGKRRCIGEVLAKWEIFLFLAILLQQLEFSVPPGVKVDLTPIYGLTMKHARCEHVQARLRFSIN
Outline: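 Twenty subjects received single oral doses on two occasions: a caffeine 200 mg tablet with the other cocktail probes, after a 10-hour minimum fast and 4 hours before lunch. This was given first alone, then after a 5-day washout on day 12 of test compound 30 mg once daily (days 1‐15). Heparinised plasma was sampled predose through 24 h and at 36 h, with validated assay.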

CYP2D6 = format: in vivo, human; conditions: probe with upadacitinib 30 mg once daily relative to probe alone, all subjects
CYP3A [2] = format: in vivo, human
[3] = Safety assessments in the cocktail study; format: in vivo, human
[4] = cited from earlier work
CYP3A [5] = conditions: cited from earlier work
[6] = Period 1, CYP probes alone, median (range)
[7] = Period 1, CYP probes alone, n = 20, mean ± SD
[8] = Period 2, CYP probes + upadacitinib 30 mg once daily
[9] = Period 2, CYP probes + upadacitinib 30 mg once daily, median (range)
[10] = Period 2, CYP probes + upadacitinib 30 mg once daily, n = 20, mean ± SD
[11] = human, plasma, oral, t1/2, Period 2, CYP probes + upadacitinib 30 mg once daily
[12] = human, plasma, oral, Period 1, CYP probes alone, n = 20, mean ± SD
[13] = human, plasma, oral, Period 2, CYP probes + upadacitinib 30 mg once daily, n = 20, mean ± SD
[14] = multiple doses of upadacitinib 30 mg once daily
[15] = probe with upadacitinib 30 mg once daily relative to probe alone, all subjects

## COc1ccc2nc([S+]([O-])Cc3ncc(CO)c(OC)c3C)[nH]c2c1 (centres unmarked) [5‐Hydroxy omeprazole, 5‐hydroxy‐omeprazole]
[1]; Period 1, CYP probes alone
  t1/2: 1.36 ± 0.293 h
[1]; [6]
  Tmax: 3.0 (2.0‐6.0) h
[1]; [7]
  AUCinf: 1290 ± 364 ng·h/mL
  AUCt: 1270 ± 359 ng·h/mL
[1]; Period 1, CYP probes alone, single oral dose, plasma, healthy subjects n = 20, mean ± SD
  Cmax: 435 ± 155 ng/mL
[1]; [8]
  t1/2: 1.37 ± 0.319 h
[1]; [9]
  Tmax: 3.0 (2.0‐6.0) h
[1]; [10]
  AUCinf: 1180 ± 302 ng·h/mL
  AUCt: 1160 ± 292 ng·h/mL
[1]; Period 2, CYP probes + upadacitinib 30 mg once daily, plasma, n = 20, mean ± SD
  Cmax: 389 ± 116 ng/mL
CYP2C19
  AUCinf Central Value Ratio (90%CI): 0.92 (0.86‐0.99)
  AUCt Central Value Ratio (90%CI): 0.92 (0.85‐0.99)

## Cn1c(=O)c2c(ncn2C)n(C)c1=O [Caffeine, caffeine]
[1]; [7]
  CL/F: 6.53 ± 2.99 L/h
[1]; [9]
  Tmax: 2.0 (1.0‐4.0) h
[1]; [10]
  CL/F: 5.31 ± 2.26 L/h
[1]; human, plasma, oral
  Tmax: 2 h
[1]; human, plasma, oral, t1/2, Period 1, CYP probes alone
  half-life: 4.52 ± 1.5 h
[1]; [11]
  half-life: 5.28 ± 1.5 h
[1]; human, plasma, po
  Cmax: 4190 ± 826 ng/mL
CYP1A2
  AUCinf Central Value Ratio (90%CI): 1.22 (1.15‐1.29)
  AUCt Central Value Ratio (90%CI): 1.21 (1.15‐1.28)
  Cmax Central Value Ratio (90%CI): 1.13 (1.05‐1.22)

## COc1ccc2c(c1)[C@]13CCCC[C@@H]1[C@H](C2)N(C)CC3 [Dextromethorphan, dextromethorphan]
[1]; Period 1, CYP probes alone
  t1/2: 6.82 ± 4.68 h
[1]; [7]
  CL/F: 4120 ± 5580 L/h
[1]; [8]
  t1/2: 7.26 ± 5.08 h
[1]; [9]
  Tmax: 3.5 (2.0‐6.0) h
[1]; [10]
  CL/F: 3390 ± 4560 L/h
[1]; human, plasma, oral
  Tmax: 3.5 h
[1]; [12]
  AUC(0-inf): 403 ± 706 ng·h/mL
  AUC(0-t): 250 ± 397 ng·h/mL
[1]; [13]
  AUC(0-inf): 328 ± 552 ng·h/mL
  AUC(0-t): 225 ± 347 ng·h/mL
[1]; human, plasma, po
  Cmax: 7.77 ± 10.1 ng/mL
CYP2D6
  AUCinf Central Value Ratio (90%CI): 1.07 (0.95‐1.22)
  AUCt Central Value Ratio (90%CI): 1.10 (0.97‐1.25)
  Cmax Central Value Ratio (90%CI): 1.09 (0.98‐1.21)

## Cc1ncc2n1-c1ccc(Cl)cc1C(c1ccccc1F)=NC2 [Midazolam, midazolam]
[1]; Period 1, CYP probes alone
  t1/2: 4.65 ± 2.51 h
[1]; [6]
  Tmax: 0.5 (0.5‐1.0) h
[1]; [7]
  CL/F: 68.1 ± 29.2 L/h
[1]; [8]
  t1/2: 4.08 ± 2.33 h
[1]; [10]
  CL/F: 90.2 ± 32.7 L/h
[1]; [13]
  AUC(0-inf): 64.6 ± 30.9 ng·h/mL
  AUC(0-t): 63.2 ± 29.6 ng·h/mL
[1]; [12]
  AUC(0-t): 87.5 ± 44.5 ng·h/mL
[1]; human, plasma, po
  Cmax: 32.6 ± 14.1 ng/mL
CYP3A [2]; [14]
  decrease in AUCinf: 26%
  decrease in Cmax: 26%
CYP3A [2]; [15]
  AUCinf Central Value Ratio (90%CI): 0.74 (0.68‐0.80)
  AUCt Central Value Ratio (90%CI): 0.74 (0.68‐0.80)
  Cmax Central Value Ratio (90%CI): 0.74 (0.68‐0.80)
CYP3A [2]; upadacitinib 30 mg once daily
  decrease in exposure: 26%

## COc1ccc2[nH]c([S+]([O-])Cc3ncc(C)c(OC)c3C)nc2c1 (centres unmarked) [Omeprazole, omeprazole]
[1]; [7]
  CL/F: 26.5 ± 20.5 L/h
[1]; [9]
  Tmax: 3.0 (2.0‐6.0) h
[1]; [10]
  CL/F: 34.9 ± 24.7 L/h
[1]; human, plasma, oral
  Tmax: 3 h
[1]; [12]
  AUC(0-inf): 2890 ± 2870 ng·h/mL
  AUC(0-t): 2520 ± 2750 ng·h/mL
[1]; [13]
  AUC(0-inf): 2080 ± 1860 ng·h/mL
  AUC(0-t): 2000 ± 1820 ng·h/mL
[1]; [11]
  half-life: 1.14 ± 0.386 h
CYP2C19
  AUCinf Central Value Ratio (90%CI): 0.82 (0.72‐0.94)
  AUCt Central Value Ratio (90%CI): 0.87 (0.77‐0.99)
  Cmax Central Value Ratio (90%CI): 0.87 (0.72‐1.05)

## CC(=O)C[C@@H](c1ccccc1)c1c(O)c2ccccc2oc1=O [S‐warfarin]
[1]; [6]
  Tmax: 2.0 (0.5‐4.0) h
[1]; [9]
  Tmax: 2.0 (0.5‐3.0) h
[1]; carryover after 5-day washout
  concentrations at the start of period 2: < 5 % of S‐warfarin Cmax

## CC[C@@H]1CN(C(=O)NCC(F)(F)F)C[C@@H]1c1cnc2cnc3[nH]ccc3n12 [Upadacitinib]
CYP3A [2]; upadacitinib 30 mg once daily, midazolam probe
  effect of upadacitinib on CYP3A activity / probe exposure in vivo (in words): limited effect
[3]; CYP probe substrates alone or after multiple doses of upadacitinib 30 mg once daily, healthy subjects
  tolerability: well tolerated
[3]; one subject
  adverse event assessed as possibly related to upadacitinib: mild oropharyngeal pain
[4]
  administered dose recovered as unchanged upadacitinib in feces and urine: more than 60%
  metabolizing enzymes: metabolized by cytochrome P450 (CYP) 3A and, to a lesser extent, by CYP2D6
[4]; multiple once-daily dosing of the extended-release formulation
  accumulation in plasma: no accumulation
CYP3A [5]; concluded from ketoconazole and rifampin interaction
  sensitivity as CYP3A substrate: not a sensitive substrate for CYP3A
CYP3A [5]; with ketoconazole, a strong CYP3A inhibitor
  increase in upadacitinib AUC: 75%
